Like-named read-outs stand apart in the source and are kept apart here.
Key:
[1] = biological target: T1, human recombinant 5-LOX (Homo sapiens, UniProt P09917); assay: 5-LOX inhibition, UV-Vis spectrophotometric assay; type: biochemical; conditions: for inhibition at 10 µM: read-out: % inhibition of 5-LOX
T1 sequence (P09917 1-674): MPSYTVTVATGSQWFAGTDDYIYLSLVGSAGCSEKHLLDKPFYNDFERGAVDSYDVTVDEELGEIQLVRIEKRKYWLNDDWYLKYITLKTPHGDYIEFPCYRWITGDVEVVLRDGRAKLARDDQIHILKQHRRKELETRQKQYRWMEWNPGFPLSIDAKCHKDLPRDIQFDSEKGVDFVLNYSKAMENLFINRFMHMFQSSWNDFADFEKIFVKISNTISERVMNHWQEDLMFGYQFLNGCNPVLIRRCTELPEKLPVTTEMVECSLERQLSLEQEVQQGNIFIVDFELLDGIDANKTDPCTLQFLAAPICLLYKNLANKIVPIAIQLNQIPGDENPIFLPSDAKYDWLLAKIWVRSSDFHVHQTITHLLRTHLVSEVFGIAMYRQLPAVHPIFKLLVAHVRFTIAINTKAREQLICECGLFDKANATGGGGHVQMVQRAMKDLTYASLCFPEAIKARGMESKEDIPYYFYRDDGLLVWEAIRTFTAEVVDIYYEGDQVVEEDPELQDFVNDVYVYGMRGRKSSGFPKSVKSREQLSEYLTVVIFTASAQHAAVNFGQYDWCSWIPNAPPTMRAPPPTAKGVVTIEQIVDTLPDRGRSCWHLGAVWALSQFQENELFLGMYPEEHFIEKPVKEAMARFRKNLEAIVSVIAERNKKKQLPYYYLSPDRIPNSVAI
Outline: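 Human recombinant 5-LOX (0.5 unit/ml final) pre-incubated 5 min at RT in the dark with test compound, CaCl2 (0.4 mm final), L-α-phosphatidylcholine type II-S (24 µg/ml final) and ATP (0.2 mm final). Reaction started with arachidonic acid (50 µm final) in quartz microcuvettes. 5-HpETE conjugated diene formation followed as absorbance increase at 234 nm (ε = 25 000 M−1 cm−1).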

[2] = system: SW480 cells; assay: Cytotoxicity, acid phosphatase assay, SW480 cells; type: cell-based, human; conditions: 10, 30 and 50 µM, 24 h
Outline: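 SW480 cells seeded at 4 × 10^4 per well 24 h before compound exposure, then exposed to test compound for 24 h. Wells washed with PBS. Acid phosphatase substrate (p-nitrophenyl phosphate in sodium acetate, 0.1% Triton X-100, pH 5.5) added for 1 h at 37°C, 5% CO2, in the dark. Stopped with NaOH; absorbance read at 405 nm. Mean ± SEM, n = 4.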

[3] = system: THP-1 macrophages; assay: Cytotoxicity, acid phosphatase assay, THP-1 macrophages; type: cell-based, human; conditions: 10, 30 and 50 µM, 24 h
Outline: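 THP-1 monocytes seeded at 4 × 10^4 per well, PMA-differentiated for 48 h, then rested for 3 days. Macrophages exposed to test compound for 24 h and washed with PBS. p-Nitrophenyl phosphate substrate (sodium acetate, 0.1% Triton X-100, pH 5.5) added for 1 h at 37°C in the dark. Stopped with NaOH; read at 405 nm. Mean ± SEM, n = 4.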

[4] = system: IL-10−/− colitis mice; conditions: IL-10 -/- murine model of colitis; cited from earlier work
[5] = system: nitric oxide (NO) released from SW480 cells; assay: Nitric oxide inhibition, GREISS assay, LPS-induced SW480 cells; type: cell-based, human; conditions: for inhibition at 10 µM: SW480, read-out: % inhibition of NO released; for % inhibition of NO released: 10 µM, mean ± SEM, n = 3
Outline: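 SW480 cells stimulated with 1 µg/ml S. typhimurium LPS plus IFN-γ for 48 h at 37°C, 5% CO2. Fresh supernatant mixed with an equal volume of sulphanilamide for 10 min at RT in the dark, then NED added for 20 min. Absorbance read at 540 nm; nitrite quantified against a 0–100 NO2 standard curve. Mean ± SEM, n = 3.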

[6] = system: TNF-α in THP-1 macrophages; assay: Cytokine profiling THP-1 macrophages: TNF-α; type: cell-based, human; conditions: for level of TNF-α: CTRL 1 22.305 ± 2.753; for inhibition at 10 µM: Homo sapiens, THP-1, read-out: % inhibition of TNF-α
[7] = system: IL-8 from LPS-induced SW480 cells; assay: IL-8 from LPS-induced SW480 cells; type: cell-based, human; conditions: for level of IL-8: 10 µM, LPS-induced SW480 cells, CTRL 1 3.324 ± 0.076; for inhibition at 10 µM: Homo sapiens, SW480, read-out: % inhibition of IL-8 over CTRL 1
[8] = system: IL-6 in THP-1 macrophages; assay: Cytokine profiling THP-1 macrophages: IL-6; type: cell-based, human; conditions: for level of IL-6: 24 h, CTRL 1 1.666 ± 0.256; for inhibition at 10 µM: Homo sapiens, THP-1, read-out: IL-6 inhibition over CTRL 1
[9] = system: DSS colitis mice; conditions: cited from earlier work
[10] = system: nitric oxide (NO) released from SW480 cells; conditions: read-out: IC50 NO inhibition, reported value; literature value; cited from earlier work
[11] = system: IL-1β in THP-1 macrophages; assay: Cytokine profiling THP-1 macrophages: IL-1β; type: cell-based, human; conditions: 10 µM, LPS-stimulated THP-1 macrophages; CTRL 1 0.329 ± 0.042
[12] = Homo sapiens, SW480, read-out: IC50 NO inhibition
[13] = 10 µM, LPS-stimulated THP-1 macrophages

Compound | IC50 [5, 12] | inhibition at 10 µM [1] | level of TNF-α [6, 13] | level of IL-8 [7] | inhibition at 10 µM [7] | level of IL-6 [8, 13] | % inhibition of NO released ([5]; LPS-induced SW480 cells) | further results
CC(Cc1ccc(O)c(O)c1)C(C)Cc1ccc(O)c(O)c1 (stereo not drawn) [NDGA, nordihydroguaiaretic acid, reference compound] | – | – | – | – | – | – | – | % inhibition of 5-LOX ([1]; screened at 10 µM, mean ± SEM, n = 3): 51.92 ± 1.01%
O=C(O)c1ccc(C[C@@]2(C3=Cc4ccccc4C3)Cc3ccccc3[C@H]2O)cc1 [compound 2, 4-(((1'S,2'S)-1'-hydroxy-1',3'-dihydro-1H,2'H-[2,2'-biinden]-2'-yl)methyl)benzoic acid] | 19.7 ± 7.88 µM | 45.3 ± 5.28% | 11.613 ± 0.162 pg/µg ml | 2.529 ± 0.058 pg/µg ml | 23.9% | 0.132 ± 0.038 pg/µg ml | – | cytotoxicity in SW480 cells [2]: no cytotoxicity effects; cytotoxicity in THP-1 macrophages [3]: no cytotoxicity effects; DAI [4]: reduced; inhibition at 10 µM ([5]; Homo sapiens): 56.5 ± 3.09%; inhibition at 10 µM [6]: 45.2%; inhibition at 10 µM [8]: 92.1%; colon cytokine levels of TNFα, IL-6 and IL1b ([9]; DSS colitis mice): reduced; DAI ([9]; acute 5% DSS murine model of colitis): reduced; MPO activity, a measure of inflammatory cell infiltration ([9]; murine model of colitis, model not given): significantly reduced
O=C(O)c1ccc(C[C@@]2(C3=Cc4ccccc4C3)Cc3ccccc3C2=O)cc1 [compound 6, (S)-4-((1'-oxo-1',3'-dihydro-1H,2'H-[2,2'-biinden]-2'-yl)methyl)benzoic acid] | – | – | – | – | – | – | inhibited NO production | –
O=C(O)c1ccc(CC2(C3=Cc4ccccc4C3)Cc3ccccc3C2)cc1 [compound 7, 4-((1',3'-dihydro-1H,2'H-[2,2'-biinden]-2'-yl)methyl)benzoic acid] | – | 39.7 ± 4.95% | – | 2.676 ± 0.142 pg/µg ml | 19.5% | – | inhibited NO production | cytotoxicity in SW480 cells [2]: no cytotoxicity effects; cytotoxicity in THP-1 macrophages [3]: no cytotoxicity effects; IL-6 inhibition over CTRL 1 [8, 13]: less potent but statistically significant
O[C@@H]1c2ccccc2C[C@@]1(Cc1ccccc1)C1=Cc2ccccc2C1 [compound 8, (1S,2S)-2-benzyl-2,3-dihydro-1H,1'H-[2,2'-biinden]-1-ol] | – | – | 14.193 ± 1.685 pg/µg ml | 2.288 ± 0.059 pg/µg ml | 31.2% | 0.075 ± 0.019 pg/µg ml | – | inhibition at 10 µM [6]: 33%; inhibition at 10 µM [8]: 95.5%
O=C1c2ccccc2C[C@@]1(Cc1ccccc1)C1=Cc2ccccc2C1 [compound 9, (S)-2-benzyl-2,3-dihydro-1H,1'H-[2,2'-biinden]-1-one] | 20.5 ± 2.89 µM | – | – | – | – | – | inhibited NO production | –
C[C@]12CCC(=O)C=C1CC[C@@H]1[C@@H]2[C@@H](O)C[C@@]2(C)[C@H]1CC[C@]2(O)C(=O)CO [hydrocortisone, reference compound] | 48.7 µM | – | – | – | – | – | – | inhibition at 10 µM ([5]; Homo sapiens): 43.5 ± 12.3%
CC(c1cc2ccccc2s1)N(O)C(N)=O (stereo not drawn) [zileuton, reference compound] | – | 45.2 ± 5.36% | – | – | – | – | – | –
COc1c(O)cc2oc3cc(O)c(CC=C(C)C)c(O)c3c(=O)c2c1CC=C(C)C [α-mangostin, reference compound] | – | – | – | – | – | – | 61.63 ± 7.50% | IC50 ([5]; read-out: IC50 NO inhibition, LPS-induced SW480 cells): 8.87 ± 1.18 µM; IC50 [10]: 12.2 µM
Infliximab: positive control; anti-TNF-α therapy for IBD treatment | – | – | 0.002 ± 0 pg/µg ml | – | – | 0.924 ± 0.180 pg/µg ml | – | % inhibition of TNF-α [6, 13]: 99.98%; level of IL-1β [11]: 0.329 ± 0.059 pg/µg ml
